The results in this text go back to ChEMBL document CHEMBL4334522, “Optimization Strategy of Novel Peptide-Based Michael Acceptors for the Treatment of Human African Trypanosomiasis” (J Med Chem, 2019).

Activity calls are given as the source filed them. The rule behind the calls is not given here.

Experiment [1] deals with T1, Procathepsin L (Homo sapiens, UniProt P07711). In words: Inhibition of human Cathepsin L assessed as second order rate constant obtained from ratio of Kinact to Ki using Cbz-Phe-Arg-AMC as substrate by fluorescence assay.
Target sequence in this assay (P07711 114-333 limits assumed): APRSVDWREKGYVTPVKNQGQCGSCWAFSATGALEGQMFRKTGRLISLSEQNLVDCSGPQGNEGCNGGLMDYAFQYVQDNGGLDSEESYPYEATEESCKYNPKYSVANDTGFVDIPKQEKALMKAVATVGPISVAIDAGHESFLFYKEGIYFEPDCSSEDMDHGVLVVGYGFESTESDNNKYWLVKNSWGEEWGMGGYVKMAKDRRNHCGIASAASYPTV
The target of experiment [2] is Rhodesain (Trypanosoma brucei rhodesiense) (UniProt Q95PM0). The experiment can be described thus: Inhibition of Trypanosoma brucei rhodesiense rhodesain expressed in Pichia pastoris assessed as first-order rate constant measured for 30 mins using Cbz-Phe-Arg-AMC as substrate by fluorescence assay. An outline of the steps: (§1)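 Continuous rhodesain assay using 7 inhibitor concentrations spanning minimal to full inhibition, with 10 µM Cbz-Phe-Arg-AMC. Buffer: 50 mM sodium acetate pH 5.5, 5 mM EDTA, 200 mM NaCl, 0.005% Brij 35; enzyme buffer had 5 mM DTT instead. Read at room temperature for 30 min, ex 380/em 460 nm. kobs came from fitting progress curves to F = A(1−exp(−kobs·t)) + B. Fitting kobs against [I] hyperbolically gave kinac and Kiapp. Kiapp was corrected by (1+[S]/Km) with Km 0.9 µM, and k2nd = kinac/Ki. Each assay was run twice in duplicate.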
Chain of Rhodesain (Trypanosoma brucei rhodesiense) (Q95PM0 1-450): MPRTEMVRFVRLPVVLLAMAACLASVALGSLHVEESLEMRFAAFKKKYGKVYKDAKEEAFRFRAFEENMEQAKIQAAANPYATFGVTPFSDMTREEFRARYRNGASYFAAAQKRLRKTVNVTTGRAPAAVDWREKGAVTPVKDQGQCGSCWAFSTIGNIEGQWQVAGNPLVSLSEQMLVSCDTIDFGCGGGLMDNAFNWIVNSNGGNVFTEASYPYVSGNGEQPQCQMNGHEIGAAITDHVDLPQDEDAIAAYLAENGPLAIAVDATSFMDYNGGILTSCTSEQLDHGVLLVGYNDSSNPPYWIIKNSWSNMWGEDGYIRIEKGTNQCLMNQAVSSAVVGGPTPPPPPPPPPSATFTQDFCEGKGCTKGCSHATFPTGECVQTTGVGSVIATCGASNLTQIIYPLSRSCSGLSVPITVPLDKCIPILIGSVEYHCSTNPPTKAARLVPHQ

Experiment [3] concerns the target T1, Procathepsin L. The experiment can be described thus: Inhibition of human Cathepsin L assessed as first-order rate constant using Cbz-Phe-Arg-AMC as substrate by fluorescence assay.
Target sequence in this assay (P07711 114-333 limits assumed): as the sequence (P07711 114-333 limits assumed) above
Experiment [4] concerns the target T1, Procathepsin L. In words: Inhibition of human Cathepsin L assessed as inhibition constant using Cbz-Phe-Arg-AMC as substrate by fluorescence assay.
Target sequence in this assay (P07711 whole entry): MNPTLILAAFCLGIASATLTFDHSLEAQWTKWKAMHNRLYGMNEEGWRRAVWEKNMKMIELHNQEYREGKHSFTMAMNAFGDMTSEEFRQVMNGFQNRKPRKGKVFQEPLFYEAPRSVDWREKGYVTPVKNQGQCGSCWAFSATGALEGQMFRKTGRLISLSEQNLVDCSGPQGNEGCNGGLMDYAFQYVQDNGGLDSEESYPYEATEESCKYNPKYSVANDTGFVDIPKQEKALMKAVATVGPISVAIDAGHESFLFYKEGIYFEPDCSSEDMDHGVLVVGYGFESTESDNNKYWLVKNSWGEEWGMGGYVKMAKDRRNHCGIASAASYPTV
The target of experiment [5] is Rhodesain (Trypanosoma brucei rhodesiense) (UniProt Q95PM0). The experiment can be described thus: Inhibition of Trypanosoma brucei rhodesiense rhodesain expressed in Pichia pastoris assessed as second order rate constant obtained from ratio of Kinact to Ki measured for 30 mins using Cbz-Phe-Arg-AMC as substrate by fluorescence assay. An outline of the steps:
as §1

For experiment [6] the target is unchanged. The experiment can be described thus: Inhibition of Trypanosoma brucei rhodesiense rhodesain expressed in Pichia pastoris at 50 uM measured for 30 mins using Cbz-Phe-Arg-AMC as substrate by fluorescence assay relative to control. An outline of the steps:
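Recombinant rhodesain screened with inhibitor at 50 µM against an equivalent DMSO negative control. AMC release from 10 µM Cbz-Phe-Arg-AMC was followed continuously for 30 min.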

The target of the next experiment is Rhodesain (Trypanosoma brucei rhodesiense, UniProt Q95PM0). The experiment can be described thus: Inhibition of Trypanosoma brucei rhodesiense rhodesain expressed in Pichia pastoris assessed as inhibition constant measured for 30 mins using Cbz-Phe-Arg-AMC as substrate by fluorescence assay. An outline of the steps:
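Recombinant rhodesain, continuous fluorimetric assay with Cbz-Phe-Arg-AMC at 10 µM, ex 380/em 460 nm, read 30 min at room temperature. Buffer: 50 mM sodium acetate pH 5.5, 5 mM EDTA, 200 mM NaCl, 0.005% Brij 35; enzyme buffer has 5 mM DTT. Seven inhibitor concentrations. kobs from progress-curve fits, hyperbolic fit gives Kiapp, corrected with Km 0.9 µM to Ki. Two independent assays in duplicate.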

Experiment [7] deals with Trypanosoma brucei brucei. In words: Antitrypanosomal activity against blood stage form of Trypanosoma brucei brucei 449 incubated for 48 hrs by ATPlite assay. The experiment is classed as functional, organism-based. Conditions: Trypanosoma brucei, 449, 48 h. The essentials: (§2)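 Bloodstream-form T. b. brucei 449 (Lister 427 descendant) cultured in HMI-9 with 10% FCS, penicillin/streptomycin and 0.2 µg/mL phleomycin at 37°C, 5% CO2. Cells seeded at 2500 cells/mL. Compounds from 5 mM stocks were serially diluted 1:2 to give 16.7 µM to 32.5 nM final. Controls: 0.3% DMSO (negative) and 10% DMSO (positive). Incubated 24 h or 48 h, in two separate triplicates. Viability read by ATPlite luminescence; EC50 taken from dose-response curves.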
Background: ATP-based viability assays read luminescence as a measure of living cells.

In experiment [8] the test system is Trypanosoma brucei brucei. In words: Antitrypanosomal activity against blood stage form of Trypanosoma brucei brucei 449 incubated for 24 hrs by ATPlite assay. The experiment is classed as functional, organism-based. The conditions noted are these: Trypanosoma brucei, 449, 24 h. The essentials:
as §2

For experiment [9], the target named is Rhodesain (Trypanosoma brucei rhodesiense) (UniProt Q95PM0). The experiment can be described thus: Irreversible inhibition of Trypanosoma brucei rhodesiense rhodesain expressed in Pichia pastoris at 0.005 to 0.5 nM measured for 30 mins using Cbz-Phe-Arg-AMC as substrate by fluorescence assay. An outline of the steps: as §1

Chain of Rhodesain (Q95PM0 whole entry): as the sequence (Q95PM0 1-450) above

As a reminder, the Ki is the equilibrium dissociation constant of an inhibitor or competing ligand from its target. What is called inhibition is the share of the control response that was lost under treatment. `CC(=O)/C=C/[C@H](CCc1ccccc1)NC(=O)[C@H](Cc1ccccc1)NC(=O)N1CCOCC1`: the K at Procathepsin L [1] turned out to be 23 ×10³ /M/min; in [5], 157 ×10³ /M/min. Moreover, the Kinact in [2] is 0.00049 min⁻¹; on Procathepsin L [3] it was 0.0039 min⁻¹. The Ki on Procathepsin L [4] came to 175 nM; at Rhodesain it was 3.1 nM. This molecule showed an inhibition in experiment [6] of 85 to 100%.
On to `CC(=O)/C=C/[C@H](CCc1ccccc1)NC(=O)[C@H](Cc1ccccc1)NC(=O)Cc1ccc2c(c1)OCO2`, for which the K on Procathepsin L [1] stood at 59 ×10³ /M/min; in experiment [5], 435 ×10³ /M/min. In addition, the Kinact in experiment [2] came out at 0.00085 min⁻¹; at Procathepsin L [3], 0.0053 min⁻¹. In addition, the values for the Ki on Procathepsin L [4] and on Rhodesain were 90.3 nM and 2.1 nM, respectively. This molecule came in with an inhibition in experiment [6] of 85 to 100%.
One may read the EC50 as the midpoint of the concentration-response curve. For `CC(=O)/C=C/[C@H](CCc1ccccc1)NC(=O)[C@H](Cc1ccccc1)NC(=O)c1ccc(F)cc1`, the K on Procathepsin L [1] was determined as 1230 ×10³ /M/min; in experiment [5] it was 881000 ×10³ /M/min. Further, the Kinact was determined as 0.0009 min⁻¹ in experiment [2] and 0.0018 min⁻¹ at Procathepsin L [3]. Further, the EC50 came to 3600 nM in experiment [7] and 5100 nM in [8]. Also, the Ki on Procathepsin L [4] was determined as 1.5 nM; on Rhodesain, 0.0011 nM. Further, in [9], the inhibition entry is “Active”. For the same molecule, the inhibition in experiment [6] was 85 to 100%.
With `CC(=O)/C=C/[C@H](CCc1ccccc1)NC(=O)[C@H](Cc1ccccc1)NC(=O)c1c(F)cccc1F`, the K at Procathepsin L [1] was 8.9 ×10³ /M/min; in [5], 151000 ×10³ /M/min. Further, the values for the Kinact (in experiment [2]; at Procathepsin L [3]) were 0.0012 min⁻¹ and 0.002 min⁻¹, respectively. Further, the inhibition constant Ki was 230 nM at Procathepsin L [4] and 0.0076 nM on Rhodesain. This molecule also yielded an inhibition in experiment [6] of 85 to 100%.
On to `CC(=O)/C=C/[C@H](CCc1ccccc1)NC(=O)[C@H](Cc1ccccc1)NC(=O)c1ccc(C(F)(F)F)cc1`, for which the K was found to be 380 ×10³ /M/min at Procathepsin L [1] and 175000 ×10³ /M/min in experiment [5]. Besides, the Kinact was 0.00075 min⁻¹ in [2] and 0.0015 min⁻¹ at Procathepsin L [3]. Besides, the inhibition constant Ki came out at 4.1 nM on Procathepsin L [4] and 0.0044 nM at Rhodesain. The inhibition in experiment [6] was in the range of 85 to 100%.
Turning to `CCC(=O)/C=C/[C@H](CCc1ccccc1)NC(=O)[C@H](Cc1ccccc1)NC(=O)OCc1ccccc1`, the results for the K (on Procathepsin L [1]; in experiment [5]) were 67 ×10³ /M/min and 1800 ×10³ /M/min, respectively. Also, the Kinact turned out to be 0.00082 min⁻¹ in experiment [2] and 0.0071 min⁻¹ on Procathepsin L [3]. The inhibition constant Ki on Procathepsin L [4] was found to be 108 nM; on Rhodesain, 0.5 nM. This molecule also displayed an inhibition in experiment [6] of 85 to 100%.
With `CC(=O)/C=C/[C@H](CCc1ccccc1)NC(=O)[C@H](Cc1ccccc1)NC(=O)c1ccc(Cl)cc1`, the K at Procathepsin L [1] amounted to 3030 ×10³ /M/min; in experiment [5] it was 29300 ×10³ /M/min. Moreover, the Kinact in [2] amounted to 0.0008 min⁻¹; on Procathepsin L [3], 0.0018 min⁻¹. Besides, the concentration giving a half-maximal response (EC50) in experiment [7] was found to be 3200 nM; in experiment [8], 4800 nM. The Ki on Procathepsin L [4] was found to be 0.6 nM; at Rhodesain it was 0.029 nM. The molecule also registered an inhibition in experiment [6] of 85 to 100%.
On to `CC(=O)/C=C/[C@H](CCc1ccccc1)NC(=O)[C@H](Cc1ccccc1)NC(=O)c1cccc(F)c1`, for which the K on Procathepsin L [1] was 41 ×10³ /M/min; in experiment [5], 149000 ×10³ /M/min. Also, the values for the Kinact (in experiment [2]; at Procathepsin L [3]) were 0.0032 min⁻¹ and 0.0019 min⁻¹, respectively. Further, the values for the inhibition constant (Ki) at Procathepsin L [4] and at Rhodesain were 47 nM and 0.023 nM, respectively. Further, the inhibition in [6] was in the range of 85 to 100%.
As to `CC(=O)/C=C/[C@H](CCc1ccccc1)NC(=O)[C@H](CCc1ccccc1)NC(=O)OCc1ccccc1`, the K was determined as 12 ×10³ /M/min at Procathepsin L [1] and 137 ×10³ /M/min in experiment [5]. For the same molecule, the Kinact was 0.00072 min⁻¹ in [2] and 0.0056 min⁻¹ on Procathepsin L [3]. The EC50 in [7] is 440 nM; in [8] it was 550 nM. Besides, the inhibition constant (Ki) at Procathepsin L [4] was 453 nM; on Rhodesain it was 5.54 nM. In experiment [6], this molecule yielded an inhibition of 85 to 100%.
For the molecule `CC(=O)/C=C/[C@H](CCc1ccccc1)NC(=O)[C@H](Cc1ccccc1)NC(=O)c1ccc2c(c1)OCO2`, the K at Procathepsin L [1] worked out at 157 ×10³ /M/min; in [5], 15300 ×10³ /M/min. For the same molecule, the values for the Kinact (in experiment [2]; at Procathepsin L [3]) were 0.0005 min⁻¹ and 0.0016 min⁻¹, respectively. In addition, the results for the EC50 in experiment [7] and in experiment [8] were 3700 nM and 5000 nM, respectively. For the same molecule, the results for the Ki on Procathepsin L [4] and at Rhodesain were 10.2 nM and 0.034 nM, respectively. This molecule yielded an inhibition in experiment [6] of 85 to 100%.
For `CC(=O)/C=C/[C@H](CCc1ccccc1)NC(=O)[C@H](Cc1ccccc1)NC(=O)c1ccccc1F`, the K at Procathepsin L [1] stood at 313 ×10³ /M/min; in experiment [5], 230000 ×10³ /M/min. The Kinact in [2] is 0.0006 min⁻¹; on Procathepsin L [3] it was 0.0011 min⁻¹. In addition, the results for the Ki at Procathepsin L [4] and on Rhodesain were 5.3 nM and 0.003 nM, respectively. In experiment [6], this molecule returned an inhibition of 85 to 100%.
For the molecule `CC(=O)/C=C/[C@H](CCc1ccccc1)NC(=O)[C@H](Cc1ccccc1)NC(=O)c1cc(F)cc(F)c1`, the K at Procathepsin L [1] stood at 156 ×10³ /M/min; in experiment [5] it was 113000 ×10³ /M/min. For the same molecule, the results for the Kinact (in [2]; at Procathepsin L [3]) were 0.0016 min⁻¹ and 0.0022 min⁻¹, respectively. The EC50 was found to be 3400 nM in experiment [7] and 4000 nM in experiment [8]. Moreover, the Ki was 14.8 nM at Procathepsin L [4] and 0.015 nM on Rhodesain. For the same molecule, the inhibition in experiment [6] was in the range of 85 to 100%.
Regarding `CC(=O)/C=C/[C@H](CCc1ccccc1)NC(=O)[C@H](Cc1ccccc1)NC(=O)c1ccc2c(c1)OCCO2`, the K on Procathepsin L [1] is 102 ×10³ /M/min; in experiment [5] it was 7200 ×10³ /M/min. In addition, the Kinact in experiment [2] came out at 0.0043 min⁻¹; at Procathepsin L [3], 0.0076 min⁻¹. In addition, the Ki is 78.2 nM at Procathepsin L [4] and 0.74 nM on Rhodesain. The molecule further came in with an inhibition in [6] of 85 to 100%.
In the case of `CC(=O)/C=C/[C@H](CCc1ccccc1)NC(=O)[C@H](Cc1ccccc1)NC(=O)c1ccc(F)cc1F`, the K at Procathepsin L [1] amounted to 52 ×10³ /M/min; in experiment [5], 107000 ×10³ /M/min. Besides, the results for the Kinact (in [2]; at Procathepsin L [3]) were 7e-05 min⁻¹ and 0.0015 min⁻¹, respectively. In addition, the 50% effective concentration (EC50) in experiment [7] was 670 nM; in experiment [8], 740 nM. The inhibition constant (Ki) was 35 nM at Procathepsin L [4] and 0.0006 nM on Rhodesain. The molecule also had an inhibition in experiment [6] of 85 to 100%.
With `CC(=O)/C=C/[C@H](CCc1ccccc1)NC(=O)[C@H](Cc1ccccc1)NC(=O)N1CCN(C)CC1`, the K at Procathepsin L [1] was 31 ×10³ /M/min; in experiment [5], 266 ×10³ /M/min. For the same molecule, the Kinact is 0.00042 min⁻¹ in [2] and 0.0047 min⁻¹ on Procathepsin L [3]. For the same molecule, the Ki was 158 nM on Procathepsin L [4] and 1.8 nM on Rhodesain. In addition, the inhibition in experiment [6] was in the range of 85 to 100%.
